Test results: ChEMBL document CHEMBL4680153, “New Spisulosine Derivative promotes robust autophagic response to cancer cells” (Eur J Med Chem, 2020)
Activity calls are given as the source filed them. The rule behind the calls is not given here.

Tests used:
MCF7 = assay: Antiproliferative activity against human MCF7 cells assessed as reduction in cell growth at 10 uM incubated for 48 hrs by SRB assay relative to control; type: functional
How it was run: (§1)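 Early-passage cells plated at 40% confluency and left overnight, then exposed to 10 μM compound for 48 h. Growth was measured by sulforhodamine B staining, with absorbance at 510 nm. Percent growth inhibition was calculated against untreated cells.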

MDA-MB-231 = assay: Antiproliferative activity against human MDA-MB-231 cells assessed as reduction in cell growth at 10 uM incubated for 48 hrs by SRB assay relative to control; type: functional; how it was run: as §1
DLD-1 [1] = assay: Antiproliferative activity against human DLD-1 cells assessed as reduction in cell growth at 10 uM incubated for 48 hrs by SRB assay relative to control; type: functional; how it was run: as §1
HT-29 [2] = assay: Antiproliferative activity against human HT-29 cells assessed as reduction in cell growth at 10 uM incubated for 48 hrs by SRB assay relative to control; type: functional; how it was run: as §1
A549 = assay: Antiproliferative activity against human A549 cells assessed as reduction in cell growth at 10 uM incubated for 48 hrs by SRB assay relative to control; type: functional; how it was run: as §1
NCI-H358 = assay: Antiproliferative activity against human NCI-H358 cells assessed as reduction in cell growth at 10 uM incubated for 48 hrs by SRB assay relative to control; type: functional; how it was run: as §1
COLO 205 = assay: Antiproliferative activity against human COLO 205 cells assessed as reduction in cell growth incubated for 48 hrs by SRB assay; type: functional, cell-based; settings: COLO 205, 48 h
How it was run: (§2)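 Colon cancer lines and CCD-18Co normal colon fibroblasts, early passage, plated at 40% confluency and incubated overnight. They were then treated with varying concentrations for 48 h. The SRB read-out was absorbance at 510 nm, and IC50 was taken as the half-maximal proliferation-inhibitory concentration.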

LoVo = assay: Antiproliferative activity against human LoVo cells assessed as reduction in cell growth incubated for 48 hrs by SRB assay; type: functional, cell-based; how it was run: as §2
HT-29 [3] = assay: Antiproliferative activity against human HT-29 cells assessed as reduction in cell growth incubated for 48 hrs by SRB assay; type: functional, cell-based; settings: HT-29, 48 h; how it was run: as §2
DLD-1 [4] = assay: Antiproliferative activity against human DLD-1 cells assessed as reduction in cell growth incubated for 48 hrs by SRB assay; type: functional, cell-based; settings: DLD-1, 48 h; how it was run: as §2
SW48 = assay: Antiproliferative activity against human SW48 cells assessed as reduction in cell growth incubated for 48 hrs by SRB assay; type: functional, cell-based; settings: SW48, 48 h; how it was run: as §2
SW-620 = assay: Antiproliferative activity against human SW-620 cells assessed as reduction in cell growth incubated for 48 hrs by SRB assay; type: functional, cell-based; settings: SW-620, 48 h; how it was run: as §2
CCD-18Co = assay: Antiproliferative activity against human CCD-18Co cells assessed as reduction in cell growth incubated for 48 hrs by SRB assay; type: cell-based; how it was run: as §2
DLD-1 [5] = assay: Induction of apoptosis in human DLD-1 cells assessed as viable cells at 7.5 uM incubated for 18 hrs by Annexin V-FITC and propidium iodide staining based flow cytometry analysis (reference value: 85.2 %); type: functional; settings: read-out: Activity
DLD-1 [6] = assay: Induction of apoptosis in human DLD-1 cells assessed as early apoptotic cells at 7.5 uM incubated for 18 hrs by Annexin V-FITC and propidium iodide staining based flow cytometry analysis (reference value: 4.95 %); type: functional
DLD-1 [7] = assay: Induction of apoptosis in human DLD-1 cells assessed as late apoptotic cells at 7.5 uM incubated for 18 hrs by Annexin V-FITC and propidium iodide staining based flow cytometry analysis (reference value: 5.7 %); type: functional
DLD-1 [8] = assay: Induction of apoptosis in human DLD-1 cells assessed as necrotic cells at 7.5 uM incubated for 18 hrs by Annexin V-FITC and propidium iodide staining based flow cytometry analysis (reference value: 4.1 %); type: functional
DLD-1 [9] = assay: Induction of apoptosis in human DLD-1 cells assessed as increase in PARP cleavage at 5 to 7.5 uM by Western blot analysis; type: functional, cell-based; settings: dose 5-7.5 µM
How it was run: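 DLD-1 cells were treated at 7.5 μM for 18 h and lysed in NP-40 buffer containing protease and phosphatase inhibitors. Protein was quantified by BCA, and equal amounts were run on 15% SDS-PAGE and transferred to PVDF. Cleaved PARP was probed and detected by enhanced chemiluminescence.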

DLD-1 [10] = assay: Induction of vacuole formation in human DLD-1 cells assessed as increase in cellular granularity at 7.5 uM incubated for 18 hrs by FACS analysis; type: functional, cell-based
How it was run: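 DLD-1 cells were given vehicle or 7.5 μM compound for 18 h. Cell size (forward scatter) and granularity (side scatter) were then read by flow cytometry.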

DLD-1 [11] = assay: Induction of autophagy in human DLD-1 cells assessed as vacuole formation at 7.5 uM incubated for 20 hrs by MDC staining based confocal microscopy; type: functional, cell-based
How it was run: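 DLD-1 cells were incubated with drug for 20 h and then labeled with monodansylcadaverine in PBS for 20 min at 37°C in the dark. After washing, cells were imaged at once by confocal microscopy (excitation 390 nm, emission 460 nm).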

DLD-1 [12] = assay: Induction of autophagy in human DLD-1 cells assessed as increase in LC3B-I to LC3B-II conversion at 7.5 uM incubated for 18 hrs by Western blot analysis; type: functional, cell-based
How it was run: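 Vehicle or 7.5 μM compound was applied to DLD-1 cells for 18 h. Cells were lysed in NP-40 with inhibitors and equal protein was resolved on 15% SDS-PAGE and blotted to PVDF. Blots were probed for LC3A/B, with GAPDH as reference, and detected by ECL.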

DLD-1 [13] = assay: Induction of autophagy in human DLD-1 cells assessed as increase in LC-3 punta formation at 1 to 5 uM incubated for 6 hrs by based confocal microscopy; type: functional, cell-based; settings: dose 1-5 µM
How it was run: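 DLD-1 cells were grown overnight on coverslips and treated with vehicle or compound for 6 h. They were fixed in 4% paraformaldehyde, permeabilized with 0.1% Triton X-100 and blocked in 2% BSA. Primary antibody was applied overnight at 4°C, then fluorescent secondary for 2 h with a DAPI counterstain. LC3 puncta were imaged by confocal microscopy with a 63× oil objective.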

DLD-1 [14] = assay: Induction of autophagy in human DLD-1 cells assessed as increase in Beclin expression at 10 uM measured upto 6 hrs by Western blot analysis; type: functional, cell-based; settings: time hrs <=6
How it was run: (§3)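 DLD-1 cells were treated with 10 μM compound or vehicle for the indicated times. Equal protein from NP-40 lysates was run on 15% SDS-PAGE and transferred to PVDF. Immunoblots for Beclin-1, Atg3, Atg5 and Atg7 were developed by chemiluminescence.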

DLD-1 [15] = assay: Induction of autophagy in human DLD-1 cells assessed as increase in Atg3 expression at 10 uM measured upto 6 hrs by Western blot analysis; type: functional, cell-based; settings: time hrs <=6; how it was run: as §3
DLD-1 [16] = assay: Induction of autophagy in human DLD-1 cells assessed as increase in Atg5 expression at 10 uM measured upto 6 hrs by Western blot analysis; type: functional, cell-based; settings: time hrs <=6; how it was run: as §3
DLD-1 [17] = assay: Induction of autophagy in human DLD-1 cells assessed as increase in Atg7 expression at 10 uM measured upto 6 hrs by Western blot analysis; type: functional, cell-based; settings: time hrs <=6; how it was run: as §3
DLD-1 [18] = assay: Induction of autophagy in human DLD-1 cells assessed as vacuole formation at 5 uM measured upto 6 hrs by TEM analysis; type: functional, cell-based; settings: time hrs <=6
How it was run: (§4)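 DLD-1 cells were treated at 5 μM for 6 h, fixed in 2.5% glutaraldehyde in phosphate buffer (pH 7.4) and post-fixed in 1% OsO4. Samples were dehydrated through ethanol and embedded in Spurr resin, and ultrathin sections were stained with uranyl acetate and lead citrate. Sections were viewed by TEM at 80 kV, with at least 200 cells per set across 4 grids.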

DLD-1 [19] = assay: Induction of autophagy in human DLD-1 cells assessed as mitochondrial damage at 5 uM measured upto 6 hrs by TEM analysis; type: functional, cell-based; settings: time hrs <=6; how it was run: as §4
DLD-1 [20] = assay: Induction of autophagy in human DLD-1 cells assessed as nuclear damage at 5 uM measured upto 6 hrs by TEM analysis; type: functional, cell-based; settings: time hrs <=6; how it was run: as §4
DLD-1 [21] = assay: Induction of autophagy in human DLD-1 cells assessed as vacuole formation at 7.5 uM incubated for 24 hrs by phase contrast microscopic analysis; type: functional, cell-based
How it was run: (§5)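 DLD-1 cells received vehicle, 7.5 μM compound alone, or compound plus 100 nM bafilomycin A1 pretreatment for 24 h. Cells were then examined by phase-contrast microscopy.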

DLD-1 [22] = assay: Induction of autophagy in human DLD-1 cells assessed as reduction in cell viability at 7.5 uM incubated for 24 hrs by crystal violet staining based phase contrast microscopic analysis; type: functional
DLD-1 [23] = assay: Induction of autophagy in human DLD-1 cells assessed as vacuole formation at 7.5 uM incubated for 24 hrs in presence of Bafilomycin-A1 by phase contrast microscopic analysis; type: functional, cell-based; how it was run: as §5
DLD-1 [24] = assay: Induction of autophagy in human DLD-1 cells assessed as reduction in cell viability at 7.5 uM incubated for 24 hrs in presence of Bafilomycin-A1 by crystal violet staining based phase contrast microscopic analysis; type: functional

Compound: CCCCCCCCCCCCCC[C@H](O)[C@@H](N)Cc1ccc(OC)cc1
- inhibition at 10 µM (MCF7): 89.3%
- inhibition at 10 µM (MDA-MB-231): 96.8%
- inhibition at 10 µM (DLD-1 [1]): 97.3%
- inhibition at 10 µM (HT-29 [2]): 97.7%
- inhibition at 10 µM (A549): 94.8%
- inhibition at 10 µM (NCI-H358): 90.4%
- IC50 (COLO 205): 2.03 µM
- IC50 (LoVo): 3.33 µM
- IC50 (HT-29 [3]): 4.15 µM
- IC50 (DLD-1 [4]): 4.46 µM
- IC50 (SW48): 3.14 µM
- IC50 (SW-620): 1.86 µM
- IC50 (CCD-18Co): > 10 µM
- viability at 7.5 µM (DLD-1 [5]): 93.6%
- Activity (DLD-1 [6]): 0.46%
- Activity (DLD-1 [7]): 0.8%
- Activity (DLD-1 [8]): 5%
- Activity (DLD-1 [9]): inactive
- Activity (DLD-1 [10]): Active
- Activity (DLD-1 [11]): Active
- Activity (DLD-1 [12]): Active
- Activity (DLD-1 [13]): Active
- Activity (DLD-1 [14]): Active
- Activity (DLD-1 [15]): Active
- Activity (DLD-1 [16]): Active
- Activity (DLD-1 [17]): Active
- Activity (DLD-1 [18]): Active
- Activity (DLD-1 [19]): inactive
- Activity (DLD-1 [20]): inactive
- Activity (DLD-1 [21]): Active
- Activity (DLD-1 [22]): Active
- Activity (DLD-1 [23]): inactive
- Activity (DLD-1 [24]): inactive
